Measurements taken from ChEMBL document CHEMBL3593164, “Rational Design and Synthesis of Thioridazine Analogues as Enhancers of the Antituberculosis Therapy” (J Med Chem, 2015).

Legend:
[1] = tested on: Mycobacterium tuberculosis; assay: Inhibition of multidrug resistance efflux pump in Mycobacterium tuberculosis H37Rv assessed as reduction in rifampin MIC at 4 ug/ml after 7 days by two-dimensional broth microdilution checkerboard assay
In short: (§1)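 M. tuberculosis H37Rv two-dimensional broth microdilution checkerboard. MICs of INH, RIF, AMK, OFX or EtBr were determined without and with graded sub-inhibitory compound concentrations, starting at ½ MIC. Where MIC was undeterminable, the highest concentration still permitting growth was taken as ½ MIC. FIC = MIC of antibacterial in combination / MIC alone. FIC ≤0.25 was scored as synergism and ≥2 as antagonism.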

[2] = tested on: Mycobacterium tuberculosis; assay: Inhibition of multidrug resistance efflux pump in Mycobacterium tuberculosis H37Rv assessed as rifampin MIC at 1 ug/ml after 7 days by two-dimensional broth microdilution checkerboard assay; settings: 168 h; in short: as §1
[3] = tested on: Mycobacterium tuberculosis; assay: Inhibition of multidrug resistance efflux pump in Mycobacterium tuberculosis H37Rv assessed as amikacin MIC at 2 ug/ml after 7 days by two-dimensional broth microdilution checkerboard assay; settings: 168 h
[4] = tested on: Mycobacterium tuberculosis; assay: Inhibition of multidrug resistance efflux pump in Mycobacterium tuberculosis H37Rv assessed as ethidium bromide MIC at 2 ug/ml after 7 days by two-dimensional broth microdilution checkerboard assay; settings: 168 h
[5] = tested on: Mycobacterium tuberculosis; assay: Inhibition of multidrug resistance efflux pump in Mycobacterium tuberculosis H37Rv assessed as isoniazid MIC at 2 ug/ml after 7 days by two-dimensional broth microdilution checkerboard assay; settings: 168 h
[6] = tested on: Mycobacterium tuberculosis; assay: Inhibition of multidrug resistance efflux pump in Mycobacterium tuberculosis H37Rv assessed as reduction in ethidium bromide MIC at 32 ug/ml after 7 days by two-dimensional broth microdilution checkerboard assay; in short: as §1
[7] = tested on: Mycobacterium tuberculosis; assay: Inhibition of multidrug resistance efflux pump in Mycobacterium tuberculosis H37Rv assessed as ethidium bromide MIC at 1 ug/ml after 7 days by two-dimensional broth microdilution checkerboard assay; settings: 168 h; in short: as §1
[8] = tested on: Mycobacterium tuberculosis; assay: Inhibition of multidrug resistance efflux pump in Mycobacterium tuberculosis H37Rv assessed as reduction in ethidium bromide MIC at 128 ug/ml after 7 days by two-dimensional broth microdilution checkerboard assay
[9] = tested on: Mycobacterium tuberculosis; assay: Inhibition of multidrug resistance efflux pump in Mycobacterium tuberculosis H37Rv assessed as reduction in amikacin MIC at 128 ug/ml after 7 days by two-dimensional broth microdilution checkerboard assay
[10] = tested on: Mycobacterium tuberculosis; assay: Inhibition of multidrug resistance efflux pump in Mycobacterium tuberculosis H37Rv assessed as isoniazid MIC at 0.12 ug/ml after 7 days by two-dimensional broth microdilution checkerboard assay; settings: 168 h
In short: (§2)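 M. tuberculosis H37Rv ATCC27294. MICs of INH, RIF, AMK, OFX and EtBr were determined alone and with sub-inhibitory concentrations of test compound by two-dimensional broth microdilution checkerboard. Where a compound's MIC was not determinable, the highest concentration still allowing growth was taken as ½ MIC. FIC = MIC in combination / MIC alone. FIC ≤0.25 was scored as synergism and ≥2 as antagonism.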

[11] = tested on: Mycobacterium tuberculosis; assay: Inhibition of multidrug resistance efflux pump in Mycobacterium tuberculosis H37Rv assessed as isoniazid MIC at 1.88 ug/ml after 7 days by two-dimensional broth microdilution checkerboard assay; settings: 168 h; in short: as §2
[12] = tested on: Mycobacterium tuberculosis; assay: Inhibition of multidrug resistance efflux pump in Mycobacterium tuberculosis H37Rv assessed as amikacin MIC at 7.5 ug/ml after 7 days by two-dimensional broth microdilution checkerboard assay; settings: 168 h; in short: as §1
[13] = tested on: Mycobacterium tuberculosis; assay: Inhibition of multidrug resistance efflux pump in Mycobacterium tuberculosis H37Rv assessed as ethidium bromide MIC at 1.88 ug/ml after 7 days by two-dimensional broth microdilution checkerboard assay; settings: 168 h; in short: as §2
[14] = tested on: Mycobacterium tuberculosis; assay: Inhibition of multidrug resistance efflux pump in Mycobacterium tuberculosis H37Rv assessed as amikacin MIC at 1.88 ug/ml after 7 days by two-dimensional broth microdilution checkerboard assay; settings: 168 h; in short: as §2
[15] = tested on: Mycobacterium tuberculosis; assay: Inhibition of multidrug resistance efflux pump in Mycobacterium tuberculosis H37Rv assessed as isoniazid MIC at 0.23 ug/ml after 7 days by two-dimensional broth microdilution checkerboard assay; settings: 168 h; in short: as §2
[16] = tested on: Mycobacterium tuberculosis; assay: Inhibition of multidrug resistance efflux pump in Mycobacterium tuberculosis H37Rv assessed as ethidium bromide MIC at 3.75 ug/ml after 7 days by two-dimensional broth microdilution checkerboard assay; settings: 168 h; in short: as §2
[17] = tested on: Mycobacterium tuberculosis; assay: Inhibition of multidrug resistance efflux pump in Mycobacterium tuberculosis H37Rv assessed as amikacin MIC at 0.47 ug/ml after 7 days by two-dimensional broth microdilution checkerboard assay; settings: 168 h; in short: as §2
[18] = tested on: Mycobacterium tuberculosis; assay: Inhibition of multidrug resistance efflux pump in Mycobacterium tuberculosis H37Rv assessed as ofloxacin MIC at 0.23 ug/ml after 7 days by two-dimensional broth microdilution checkerboard assay; settings: 168 h; in short: as §2
[19] = tested on: Mycobacterium tuberculosis; assay: Inhibition of multidrug resistance efflux pump in Mycobacterium tuberculosis H37Rv assessed as rifampin MIC at 0.94 ug/ml after 7 days by two-dimensional broth microdilution checkerboard assay; settings: 168 h; in short: as §2
[20] = tested on: Mycobacterium tuberculosis; assay: Inhibition of multidrug resistance efflux pump in Mycobacterium tuberculosis H37Rv assessed as reduction in rifampin MIC at 7.5 ug/ml after 7 days by two-dimensional broth microdilution checkerboard assay; in short: as §1
[21] = tested on: Mycobacterium tuberculosis; assay: Inhibition of multidrug resistance efflux pump in Mycobacterium tuberculosis H37Rv assessed as amikacin MIC at 0.23 ug/ml after 7 days by two-dimensional broth microdilution checkerboard assay; settings: 168 h; in short: as §2
[22] = tested on: Mycobacterium tuberculosis; assay: Inhibition of multidrug resistance efflux pump in Mycobacterium tuberculosis H37Rv assessed as ethidium bromide MIC at 7.5 ug/ml after 7 days by two-dimensional broth microdilution checkerboard assay; settings: 168 h; in short: as §1
[23] = tested on: Mycobacterium tuberculosis; assay: Inhibition of multidrug resistance efflux pump in Mycobacterium tuberculosis H37Rv assessed as amikacin MIC at 3.75 ug/ml after 7 days by two-dimensional broth microdilution checkerboard assay; settings: 168 h; in short: as §2
[24] = tested on: Mycobacterium tuberculosis; assay: Inhibition of multidrug resistance efflux pump in Mycobacterium tuberculosis H37Rv assessed as ethidium bromide MIC at 0.23 ug/ml after 7 days by two-dimensional broth microdilution checkerboard assay; settings: 168 h; in short: as §2
[25] = tested on: Mycobacterium tuberculosis; assay: Inhibition of multidrug resistance efflux pump in Mycobacterium tuberculosis H37Rv assessed as reduction in ethidium bromide MIC at 3.75 ug/ml after 7 days by two-dimensional broth microdilution checkerboard assay; in short: as §1
[26] = tested on: Mycobacterium tuberculosis; assay: Inhibition of multidrug resistance efflux pump in Mycobacterium tuberculosis H37Rv assessed as ethidium bromide MIC at 0.47 ug/ml after 7 days by two-dimensional broth microdilution checkerboard assay; settings: 168 h; in short: as §2
[27] = tested on: Mycobacterium tuberculosis; assay: Inhibition of multidrug resistance efflux pump in Mycobacterium tuberculosis H37Rv assessed as isoniazid MIC at 0.47 ug/ml after 7 days by two-dimensional broth microdilution checkerboard assay; settings: 168 h; in short: as §2
[28] = tested on: Mycobacterium tuberculosis; assay: Inhibition of multidrug resistance efflux pump in Mycobacterium tuberculosis H37Rv assessed as ofloxacin MIC at 3.75 ug/ml after 7 days by two-dimensional broth microdilution checkerboard assay; settings: 168 h; in short: as §2
[29] = tested on: Mycobacterium tuberculosis; assay: Inhibition of multidrug resistance efflux pump in Mycobacterium tuberculosis H37Rv assessed as ofloxacin MIC at 7.5 ug/ml after 7 days by two-dimensional broth microdilution checkerboard assay; settings: 168 h; in short: as §1
[30] = tested on: Mycobacterium tuberculosis; assay: Inhibition of multidrug resistance efflux pump in Mycobacterium tuberculosis H37Rv assessed as amikacin MIC at 0.12 ug/ml after 7 days by two-dimensional broth microdilution checkerboard assay; settings: 168 h; in short: as §2
[31] = tested on: Mycobacterium tuberculosis; assay: Inhibition of multidrug resistance efflux pump in Mycobacterium tuberculosis H37Rv assessed as rifampin MIC at 0.47 ug/ml after 7 days by two-dimensional broth microdilution checkerboard assay; settings: 168 h; in short: as §2

In the case of `COc1ccc(N(CCC2CCCCN2C)C(C)C)cc1OC` (racemic), the “fold change (FC)” value [1] is reported as 4.
Compound `CN1CCCCC1CCn1c2ccccc2c2ccccc21` (racemic) has an MIC [2] of 1 µg/mL, an MIC [3] of 1 µg/mL and an MIC [4] of 12.5 µg/mL. The MIC [5] was 0.1 µg/mL, the “fold change (FC)” value [6] was 4 and the MIC [7] was 12.5 µg/mL.
With `CN1CCCCC1CCn1ccc2ccc(Br)cc21` (racemic) the “fold change (FC)” value [8] was over 164 and the “fold change (FC)” value [9] was over 128.
In the case of `CSc1ccc2c(c1)N(CCC1CCCCN1C)c1ccccc1S2` (stereo unspecified) [THIORIDAZINE], the MIC [10] is reported as 0.1 µg/mL, the MIC [11] is reported as 0.1 µg/mL and the MIC [12] is reported as under 0.0156 µg/mL. For the same compound, the MIC [13] was 6.25 µg/mL, the MIC [14] was 1 µg/mL and the MIC [15] was 0.1 µg/mL. For the same compound, the MIC [16] was 3.12 µg/mL, the MIC [17] was 1 µg/mL and the MIC [18] was 1 µg/mL. The MIC [19] was 1 µg/mL, the “fold change (FC)” value [20] was over 64 and the MIC [21] was 1 µg/mL. The MIC [22] was under 0.195 µg/mL, the MIC [23] was 1 µg/mL and the MIC [24] was 6.25 µg/mL. For the same compound, the “fold change (FC)” value [25] was 4, the MIC [26] was 6.25 µg/mL and the MIC [27] was 0.1 µg/mL. It also gave an MIC [28] of 1 µg/mL, an MIC [29] of under 0.0156 µg/mL and an MIC [30] of 1 µg/mL. The MIC [31] was 1 µg/mL.
